Results on nine compounds are retold here after ChEMBL document CHEMBL1145835, “Novel potent 5-HT(1F) receptor agonists: structure-activity studies of a series of substituted N-[3-(1-methyl-4-piperidinyl)-1H-pyrrolo[3,2-b]pyridin-5-yl]amides” (J Med Chem, 2003).

Assay [1] has as its target T1, 5-hydroxytryptamine receptor 1A (Homo sapiens, UniProt P08908).
T1 sequence (P08908 whole entry): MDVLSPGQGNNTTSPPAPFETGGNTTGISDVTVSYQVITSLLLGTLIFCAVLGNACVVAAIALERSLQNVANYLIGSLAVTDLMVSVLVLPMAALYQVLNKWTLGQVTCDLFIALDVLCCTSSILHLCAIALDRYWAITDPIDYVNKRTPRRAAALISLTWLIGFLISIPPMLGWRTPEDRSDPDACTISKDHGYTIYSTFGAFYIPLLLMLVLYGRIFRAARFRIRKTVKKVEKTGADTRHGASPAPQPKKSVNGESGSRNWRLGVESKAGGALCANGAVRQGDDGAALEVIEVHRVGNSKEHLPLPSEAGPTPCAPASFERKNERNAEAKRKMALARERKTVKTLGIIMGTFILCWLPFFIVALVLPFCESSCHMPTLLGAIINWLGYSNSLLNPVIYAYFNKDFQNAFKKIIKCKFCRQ
The experiment in a line: In vitro binding affinity by radioligand binding assay using cell line expressing human 5-hydroxytryptamine 1A receptor. Summed up: (§1)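 Ki (nM) from radioligand binding on cell lines each expressing one human serotonin receptor subtype. Values are means of at least three determinations with SEM. ND: Ki not determined, when a 10⁻⁷ M test ligand gave <50% displacement of radioligand.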

Assay [2] concerns the target 5-hydroxytryptamine receptor 1B (Homo sapiens, UniProt P28222). The experiment in a line: In vitro binding affinity by radioligand binding assay using cell line expressing human 5-hydroxytryptamine 1B receptor. In outline: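 Ki (nM) from radioligand binding on cell lines each expressing one human serotonin receptor subtype. Values are means of at least three determinations with SEM.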

The target in assay [3] is T2, 5-hydroxytryptamine receptor 1F (Homo sapiens, UniProt P30939).
T2 sequence (P30939 whole entry): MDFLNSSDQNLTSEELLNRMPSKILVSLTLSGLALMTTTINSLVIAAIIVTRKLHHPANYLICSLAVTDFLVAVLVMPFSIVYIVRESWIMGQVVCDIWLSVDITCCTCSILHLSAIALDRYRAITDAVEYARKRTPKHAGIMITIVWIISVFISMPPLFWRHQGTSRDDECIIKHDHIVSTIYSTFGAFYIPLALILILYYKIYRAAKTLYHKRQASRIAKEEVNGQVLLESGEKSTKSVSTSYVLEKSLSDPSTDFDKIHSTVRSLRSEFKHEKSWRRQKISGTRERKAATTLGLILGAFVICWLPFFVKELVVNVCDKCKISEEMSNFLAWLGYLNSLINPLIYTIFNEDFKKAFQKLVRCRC
Kind of assay: In vitro effective concentration for stimulation of [35S]GTP-gamma-S, binding in mouse LM(tk-)cells expressing the human 5-HT1F receptor. It counts as functional.

In assay [4] the target is T3, 5-hydroxytryptamine receptor 1F (Homo sapiens) (UniProt P30939).
T3 sequence (whole entry): T2 sequence (P30939 whole entry)
Kind of assay: Maximum stimulation of [35S]GTP-gamma-S, binding expressed relative to the maximal effect of 5-hydroxytryptamine […]. It counts as functional. On the technique in general: GTPγS is a poorly hydrolysed GTP analogue; its binding reports G protein activation.

The target of assay [5] is T2, 5-hydroxytryptamine receptor 1F. The experiment in a line: In vitro binding affinity was determined by radioligand binding assay using cell line expressing human 5-hydroxytryptamine 1F receptor. Summed up: as §1
Assay [6] addresses 5-hydroxytryptamine receptor 1D (Homo sapiens, UniProt P28221). The experiment in a line: In vitro binding affinity by radioligand binding assay using cell line expressing human 5-hydroxytryptamine 1D receptor. In outline:
as §1

Assay [7] has as its system Cavia porcellus. The experiment in a line: In vivo efficacy in neurogenic plasma protein extravasation screen using guinea pig neurogenic PPE assay (1 ng/kg, po) at 1 hr postdose. The assay is classed as functional. Summed up: (§2)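 Guinea pig neurogenic dural PPE screen. Single oral dose of 1 ng/kg, then unilateral trigeminal ganglion stimulation with Evan's blue-labelled plasma protein leakage. Read-out is the fluorescence ratio of stimulated to unstimulated dura at 1 h or 24 h postdose. A ratio near 1 means full efficacy; near 1.8 means ineffective.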

For assay [8], the system named is Cavia porcellus. Kind of assay: In vivo efficacy in neurogenic plasma protein extravasation screen using guinea pig neurogenic PPE assay (1 ng/kg, po) at 24 hr postdose. The assay is classed as functional. In outline:
as §2

For assay [9], the species on record is Oryctolagus cuniculus. The experiment in a line: In vitro contractile response in rabbit saphenous vein. The assay is classed as functional. In outline:
(§3)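 Rabbit saphenous vein rings. Maximal contraction is expressed as % of the contraction induced by KCl (67 mM), with the concentration giving the maximal response recorded. Means (SEM) of three to seven determinations.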

The species named for assay [10] is Oryctolagus cuniculus. Kind of assay: In vitro concentration of maximum contractile response in rabbit saphenous vein. It counts as functional. Summed up:
as §3

Assay [11] deals with T2, 5-hydroxytryptamine receptor 1F. The experiment in a line: In vitro effective concentration for stimulation of [35S]GTP-gamma-S, binding in mouse LM(tk-)cells expressing the human 5-hydroxytryptamine 1F receptor. The assay is classed as functional.
For assay [12], the target named is 5-hydroxytryptamine receptor 1E (Homo sapiens, UniProt P28566). The experiment in a line: In vitro binding affinity by radioligand binding assay using cell line expressing human 5-hydroxytryptamine 1E receptor.
5-hydroxytryptamine receptor 1E, sequence (P28566 whole entry): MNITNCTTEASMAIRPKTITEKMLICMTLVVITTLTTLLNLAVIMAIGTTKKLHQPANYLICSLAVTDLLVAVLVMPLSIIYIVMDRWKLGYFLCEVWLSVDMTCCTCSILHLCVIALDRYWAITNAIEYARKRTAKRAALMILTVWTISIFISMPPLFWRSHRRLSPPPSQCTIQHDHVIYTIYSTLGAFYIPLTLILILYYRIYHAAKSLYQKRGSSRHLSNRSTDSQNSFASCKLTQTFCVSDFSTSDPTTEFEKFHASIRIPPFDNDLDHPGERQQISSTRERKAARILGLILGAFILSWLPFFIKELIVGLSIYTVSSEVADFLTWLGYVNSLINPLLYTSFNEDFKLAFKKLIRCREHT
The target in assay [13] is T4, 5-hydroxytryptamine receptor 2C (Homo sapiens, UniProt P28335).
T4 sequence (P28335 whole entry): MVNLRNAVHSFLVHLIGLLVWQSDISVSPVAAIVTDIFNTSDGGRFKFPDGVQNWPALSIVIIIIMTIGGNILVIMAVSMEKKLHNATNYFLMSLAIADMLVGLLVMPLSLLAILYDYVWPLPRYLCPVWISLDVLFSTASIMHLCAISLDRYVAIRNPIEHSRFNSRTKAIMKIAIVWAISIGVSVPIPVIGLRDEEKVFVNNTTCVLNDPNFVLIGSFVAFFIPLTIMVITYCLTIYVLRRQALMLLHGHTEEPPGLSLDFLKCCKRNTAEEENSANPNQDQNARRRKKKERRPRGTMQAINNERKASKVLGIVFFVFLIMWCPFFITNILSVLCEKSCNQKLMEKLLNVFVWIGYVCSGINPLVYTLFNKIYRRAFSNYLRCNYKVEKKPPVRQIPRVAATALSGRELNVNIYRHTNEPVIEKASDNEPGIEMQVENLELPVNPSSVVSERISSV
Kind of assay: In vitro binding affinity by radioligand binding assay using cell line expressing human 5-hydroxytryptamine 2C receptor.

Assay [14] concerns the target 5-hydroxytryptamine receptor 2B (Homo sapiens, UniProt P41595). The experiment in a line: In vitro binding affinity by radioligand binding assay using cell line expressing human 5-hydroxytryptamine 2B receptor.
The target in assay [15] is 5-hydroxytryptamine receptor 2A (Homo sapiens, UniProt P28223). The experiment in a line: In vitro binding affinity by radioligand binding assay using cell line expressing human 5-hydroxytryptamine 2A receptor.
5-hydroxytryptamine receptor 2A, sequence (P28223 whole entry): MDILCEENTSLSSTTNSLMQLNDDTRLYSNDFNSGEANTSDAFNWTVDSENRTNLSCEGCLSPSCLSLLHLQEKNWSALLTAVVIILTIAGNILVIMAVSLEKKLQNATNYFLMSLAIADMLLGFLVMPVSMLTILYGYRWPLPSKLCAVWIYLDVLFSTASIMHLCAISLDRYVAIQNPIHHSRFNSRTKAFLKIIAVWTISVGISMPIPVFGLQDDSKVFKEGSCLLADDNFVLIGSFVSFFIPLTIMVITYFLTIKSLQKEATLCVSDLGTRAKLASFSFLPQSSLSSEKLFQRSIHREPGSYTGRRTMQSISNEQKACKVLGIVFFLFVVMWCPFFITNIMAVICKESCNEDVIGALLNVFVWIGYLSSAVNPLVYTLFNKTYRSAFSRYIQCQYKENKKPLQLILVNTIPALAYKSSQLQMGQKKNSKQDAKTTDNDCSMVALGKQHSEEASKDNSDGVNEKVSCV
Assay [16] concerns the target 5-hydroxytryptamine receptor 6 (Homo sapiens, UniProt P50406). Kind of assay: In vitro binding affinity by radioligand binding assay using cell line expressing human 5-hydroxytryptamine 6 receptor.
The target in assay [17] is 5-hydroxytryptamine receptor 4 (Homo sapiens, UniProt Q13639). The experiment in a line: In vitro binding affinity by radioligand binding assay using cell line expressing human 5-hydroxytryptamine 4 receptor.
5-hydroxytryptamine receptor 4, sequence (Q13639 whole entry): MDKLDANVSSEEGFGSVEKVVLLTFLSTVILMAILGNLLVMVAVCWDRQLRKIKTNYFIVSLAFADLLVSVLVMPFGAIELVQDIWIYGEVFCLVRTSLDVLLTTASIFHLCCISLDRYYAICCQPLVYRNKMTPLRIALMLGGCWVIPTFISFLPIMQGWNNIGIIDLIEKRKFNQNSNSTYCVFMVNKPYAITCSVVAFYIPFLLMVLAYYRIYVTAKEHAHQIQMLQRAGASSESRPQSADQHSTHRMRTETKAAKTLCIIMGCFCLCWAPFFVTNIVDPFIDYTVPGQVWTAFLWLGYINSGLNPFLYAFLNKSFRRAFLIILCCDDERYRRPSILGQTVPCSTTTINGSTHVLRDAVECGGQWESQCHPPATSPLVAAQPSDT
Assay [18] deals with 5-hydroxytryptamine receptor 7 (Homo sapiens, UniProt P34969). The experiment in a line: In vitro binding affinity by radioligand binding assay using cell line expressing human 5-hydroxytryptamine 7 receptor.
5-hydroxytryptamine receptor 7, sequence (P34969 whole entry): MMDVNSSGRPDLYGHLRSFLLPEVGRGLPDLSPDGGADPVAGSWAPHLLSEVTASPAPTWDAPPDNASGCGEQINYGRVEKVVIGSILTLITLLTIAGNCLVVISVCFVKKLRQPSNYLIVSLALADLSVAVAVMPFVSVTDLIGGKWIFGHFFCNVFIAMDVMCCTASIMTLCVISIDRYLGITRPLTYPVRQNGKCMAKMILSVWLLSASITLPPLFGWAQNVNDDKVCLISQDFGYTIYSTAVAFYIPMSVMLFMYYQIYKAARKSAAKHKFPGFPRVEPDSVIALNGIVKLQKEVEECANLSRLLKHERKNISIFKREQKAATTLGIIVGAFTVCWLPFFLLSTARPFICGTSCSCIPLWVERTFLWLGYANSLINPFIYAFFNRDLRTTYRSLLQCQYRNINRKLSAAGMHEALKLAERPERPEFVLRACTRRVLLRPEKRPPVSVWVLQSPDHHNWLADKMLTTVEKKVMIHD

5-hydroxytryptamine receptor 1B, sequence (P28222 whole entry): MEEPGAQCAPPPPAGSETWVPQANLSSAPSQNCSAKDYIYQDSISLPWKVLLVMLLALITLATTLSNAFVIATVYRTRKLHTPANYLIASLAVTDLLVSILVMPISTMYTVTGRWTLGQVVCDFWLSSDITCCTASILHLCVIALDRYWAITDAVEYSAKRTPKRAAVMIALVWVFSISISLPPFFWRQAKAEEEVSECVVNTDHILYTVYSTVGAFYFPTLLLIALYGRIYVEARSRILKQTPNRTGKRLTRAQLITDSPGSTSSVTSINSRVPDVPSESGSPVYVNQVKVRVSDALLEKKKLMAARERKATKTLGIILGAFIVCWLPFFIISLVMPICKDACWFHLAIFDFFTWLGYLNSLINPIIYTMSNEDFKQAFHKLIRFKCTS
5-hydroxytryptamine receptor 1D, sequence (P28221 whole entry): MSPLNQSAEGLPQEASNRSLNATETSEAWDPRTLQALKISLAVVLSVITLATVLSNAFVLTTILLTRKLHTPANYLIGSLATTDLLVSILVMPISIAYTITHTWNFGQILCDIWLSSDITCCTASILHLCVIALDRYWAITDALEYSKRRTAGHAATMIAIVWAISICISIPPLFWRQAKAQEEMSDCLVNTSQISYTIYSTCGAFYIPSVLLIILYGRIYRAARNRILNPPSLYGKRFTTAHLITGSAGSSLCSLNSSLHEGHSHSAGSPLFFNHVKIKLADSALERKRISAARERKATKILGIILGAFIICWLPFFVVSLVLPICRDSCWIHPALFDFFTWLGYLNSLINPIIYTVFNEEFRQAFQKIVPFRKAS
5-hydroxytryptamine receptor 6, sequence (P50406 whole entry): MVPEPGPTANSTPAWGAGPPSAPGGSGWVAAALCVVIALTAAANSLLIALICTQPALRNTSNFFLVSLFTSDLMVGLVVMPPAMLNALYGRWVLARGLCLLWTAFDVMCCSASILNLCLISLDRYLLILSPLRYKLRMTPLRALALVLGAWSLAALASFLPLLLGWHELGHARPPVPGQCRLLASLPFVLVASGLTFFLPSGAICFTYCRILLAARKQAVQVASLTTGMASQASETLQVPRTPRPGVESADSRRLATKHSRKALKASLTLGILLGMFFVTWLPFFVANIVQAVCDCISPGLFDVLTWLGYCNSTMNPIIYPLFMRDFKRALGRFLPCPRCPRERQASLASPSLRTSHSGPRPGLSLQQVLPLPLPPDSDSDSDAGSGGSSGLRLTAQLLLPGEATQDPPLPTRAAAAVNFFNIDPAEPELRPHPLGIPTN
5-hydroxytryptamine receptor 2B, sequence (P41595 whole entry): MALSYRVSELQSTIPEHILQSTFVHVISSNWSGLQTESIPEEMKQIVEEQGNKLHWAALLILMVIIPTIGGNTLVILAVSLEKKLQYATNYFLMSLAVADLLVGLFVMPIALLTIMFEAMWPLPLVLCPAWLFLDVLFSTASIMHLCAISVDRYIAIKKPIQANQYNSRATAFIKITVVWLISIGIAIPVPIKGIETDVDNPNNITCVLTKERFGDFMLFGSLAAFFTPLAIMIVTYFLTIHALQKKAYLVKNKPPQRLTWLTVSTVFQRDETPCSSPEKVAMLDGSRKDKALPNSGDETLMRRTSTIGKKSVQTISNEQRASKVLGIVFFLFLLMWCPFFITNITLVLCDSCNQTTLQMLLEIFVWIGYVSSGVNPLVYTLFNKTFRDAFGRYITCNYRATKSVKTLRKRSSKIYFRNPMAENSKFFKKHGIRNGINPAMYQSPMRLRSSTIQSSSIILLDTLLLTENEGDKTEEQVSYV

Usually Ki stands for a dissociation constant, usually derived from enzyme kinetics or from competition with a known ligand. Higher therefore signals lower affinity. As usually defined, the EC50 is the concentration needed to bring the measured effect to its halfway point. A word on the Emax: it is the greatest response seen or fitted, relative to the assay's reference. Consider `CC(=O)Nc1ccc2[nH]cc(C3CCN(C)CC3)c2n1`, for which the inhibition constant (Ki) was determined as 620 nM in assay [1], 270 nM in assay [2], 5 nM in [5] and 250 nM in [6]. Also, the EC50 in [3] came out at 36 nM. This compound gave an Emax in [4] of 98%. Besides, the Efficacy in assay [7] came to 1; in assay [8], 1.1. Further, in [9], the Response turned out to be 5.7%. In addition, the “Concentration of max response” value in [10] came to 30 µM.

Consider `CN1CCC(c2c[nH]c3ccc(NC(=O)C4CC4)nc23)CC1`, for which the Ki in assay [1] came to 1400 nM; in assay [2] it was 1700 nM; in [5], 9.8 nM; in assay [6], 1800 nM. Also, the EC50 in assay [11] amounted to 34 nM. For the same compound, the Emax in assay [4] is 77%. This compound displayed an Efficacy in assay [7] of 1.4. Further, the Response in [9] was 2.3%.

In the case of `CN1CCC(c2c[nH]c3ccc(NC(=O)c4ccsc4)nc23)CC1`, the Ki was found to be 400 nM in [1], 1000 nM in assay [2], 7.4 nM in assay [5] and 810 nM in [6]. For the same compound, in assay [11], the EC50 stood at 9.4 nM. The compound also registered an Emax in assay [4] of 84%. Moreover, the Efficacy in assay [7] turned out to be 1; in assay [8], 1.6. In addition, the Response in [9] came out at 0%.

For `CCC(=O)Nc1ccc2[nH]cc(C3CCN(C)CC3)c2n1`, the Ki is 1000 nM in [1]; 720 nM in assay [2]; 5.5 nM in [5]; 770 nM in assay [12]; 730 nM in [6]; 310 nM in assay [13]. Further, the Ki in assay [14] is over 10000 nM; in assay [15], 3400 nM; in [16] it was 1120 nM; in assay [17], 2400 nM. A half-maximal effect in assay [11] (EC50) was put at 32 nM. In assay [4], this compound showed an Emax of 88%. For the same compound, the Efficacy in assay [7] is reported as 1.2; in [8], 1. The same compound returned a Response in [9] of 3%.

As for `CN1CCC(c2c[nH]c3ccc(NC(=O)C4CCC4)nc23)CC1`, the Ki in assay [1] is 2000 nM; in assay [2] it was 380 nM; in [5], 8.7 nM; in [6], 900 nM. In [11], this compound had an EC50 of 21 nM. The Emax in assay [4] came to 81%. The same compound yielded a Response in assay [9] of 17%.

Turning to `CCCC(=O)Nc1ccc2[nH]cc(C3CCN(C)CC3)c2n1`, the EC50 in assay [11] is 13 nM. Further, the maximum response (Emax) in [4] came out at 94%. This compound also returned a Ki in assay [5] of 6.9 nM. In assay [9], this compound yielded a Response of 12.4%.

On to `CN1CCC(c2c[nH]c3ccc(NC(=O)c4ccccc4)nc23)CC1`, for which the Ki in assay [1] came out at 72 nM; in assay [2], 820 nM; in assay [5] it was 7.3 nM; in assay [6], 1000 nM. The Efficacy was determined as 1.1 in assay [7] and 1.6 in assay [8]. The Response in [9] came out at 0%.

As to `CN1CCC(c2c[nH]c3ccc(NC(=O)c4ccc(C#N)cc4)nc23)CC1`, the Ki in assay [1] was 31 nM; in assay [2], 310 nM; in assay [5], 7.2 nM; in [6], 380 nM. For the same compound, the Efficacy in assay [7] turned out to be 1.5. The Response in assay [9] was found to be 1.1%. Moreover, in assay [10], the “Concentration of max response” value came out at 30 µM.

Regarding `CN1CCC(c2c[nH]c3ccc(NC(=O)c4ccc(F)cc4)nc23)CC1`, the Ki came out at 56 nM in [1]; 1200 nM in assay [2]; 7.6 nM in assay [5]; 660 nM in [12]; 730 nM in [6]; 1900 nM in assay [13]. In addition, the Ki is over 10000 nM in [14]; 4800 nM in [15]; over 10000 nM in assay [16]; 4000 nM in assay [17]; over 5000 nM in [18]. The same compound displayed a Response in assay [9] of 16%.
